Measured values as given in ChEMBL document CHEMBL1135789, “Novel structures derived from 2-[[(2-pyridyl)methyl]thio]-1H-benzimidazole as anti-Helicobacter pylori agents, Part 2” (J Med Chem, 2002).
≈ marks a conversion by molar mass, not a printed value.

Tests used:
[1] = system: Mus musculus; assay: AUC (area under curve) after oral dosing by gavage needle at 30 mg/kg in C57BL/6NTac female mice; Not checked; type: ADME, organism-based, Plasma; parameters: dose 30 mg/kg, route oral; conditions: in vivo
Method in brief: (§1)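 Single oral gavage dose of 30 mg/kg in 85:15 0.5% aqueous hydroxypropylmethylcellulose:PEG-400, given to female C57BL/6NTac mice (6 weeks, 20 g). Plasma was diluted with MeCN to remove proteins, and the parent compound was quantified by LC-MS in single ion recording mode against calibration curves (LLOQ 10-50 ng/mL).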

[2] = system: Helicobacter pylori; assay: Minimum bacterial concentration (MBC) at which maximum growth inhibition against Helicobacter pylori has occurred; type: functional
Method in brief: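 Strain ARHp206. Aliquots from microdilution wells showing no growth were plated on trypticase soy agar with 5% sheep blood. The MBC was judged by visual inspection as the concentration giving maximum growth inhibition.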

[3] = system: Helicobacter pylori; assay: Minimum inhibitory concentration against Helicobacter pylori (Helicobacter pylori) ARHp strain 80; type: functional
Method in brief: (§2)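 Broth microdilution with two-fold serial dilutions in Brucella broth plus 5% (v/v) heat-inactivated FCS. Strains were pre-grown microaerophilically (5% O2, 10% CO2, 85% N2) on blood agar at 37 °C and passaged twice. The inoculum was a final 10^7 cells/mL.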

[4] = system: Helicobacter pylori; assay: Minimum inhibitory concentration against Helicobacter pylori (Helicobacter pylori) ARHp strain 206; type: functional; method in brief: as §2
[5] = system: Helicobacter pylori; assay: Minimum inhibitory concentration against Helicobacter pylori (Helicobacter pylori) ARHp strain 81; type: functional; method in brief: as §2
[6] = system: Helicobacter pylori; assay: Minimum inhibitory concentration against Helicobacter pylori (Helicobacter pylori) ARHp strain 115; type: functional; method in brief: as §2
[7] = system: Mus musculus; assay: Maximum plasma concentration (Cmax) after oral dosing by gavage needle at 30 mg/kg in C57BL/6NTac female mice; Not checked; type: ADME, organism-based; parameters: dose 30 mg/kg, route oral; conditions: in vivo; method in brief: as §1
[8] = system: Mus musculus; assay: AUC (area under curve) after oral dosing by gavage needle at 30 mg/kg in C57BL/6NTac female mice; type: ADME, organism-based, Plasma; parameters: dose 30 mg/kg, route oral; conditions: in vivo; method in brief: as §1
[9] = Maximum plasma concentration (Cmax) after oral dosing by gavage needle at 30 mg/kg in C57BL/6NTac female mice; type: ADME, organism-based; parameters: dose 30 mg/kg, route oral; conditions: mouse; method in brief: as §1
[10] = system: Mus musculus; assay: Maximum plasma concentration (Cmax) after oral dosing by gavage needle at 30 mg/kg in C57BL/6NTac female mice; Not detected; type: ADME, organism-based; parameters: dose 30 mg/kg, route oral; conditions: in vivo; method in brief: as §1
[11] = system: Mus musculus; assay: AUC (area under curve) after oral dosing by gavage needle at 30 mg/kg in C57BL/6NTac female mice; Not detected; type: ADME, organism-based, Plasma; parameters: dose 30 mg/kg, route oral; conditions: in vivo; method in brief: as §1

SMILES | AUC [1] | MBC [2] [µg/mL] | MIC [3] [µg/mL] | MIC [4] [µg/mL] | MIC [5] [µg/mL] | MIC [6] [µg/mL] | Cmax [7] | AUC [8] [ng·h/mL] | Cmax [9] [ng/mL] | Cmax [10] | AUC [11]
Cc1c(CSc2nc3ccccc3[nH]2)cccc1SCCNS(=O)(=O)c1cccc2cccnc12 | Not checked | > 8 | 4 (≈ 7.68 µM) | 8 (≈ 15.4 µM) | 8 (≈ 15.4 µM) | 4 (≈ 7.68 µM) | Not checked | – | – | – | –
Cc1c(CSc2nc3ccccc3[nH]2)cccc1SCCNC(=O)Nc1ccccc1 | – | 8 (≈ 17.8 µM) | 0.5 (≈ 1.11 µM) | 0.5 (≈ 1.11 µM) | 0.5 (≈ 1.11 µM) | 0.5 (≈ 1.11 µM) | – | 283 | 140 | – | –
Cc1c(CSc2nc3ccccc3[nH]2)cccc1SCCO | Not checked | > 8 | 1 (≈ 3.03 µM) | 1 (≈ 3.03 µM) | 1 (≈ 3.03 µM) | 1 (≈ 3.03 µM) | Not checked | – | – | – | –
COc1cccc(NC(=O)OCCSc2cccc(CSc3nc4ccccc4[nH]3)c2C)c1 | – | 8 (≈ 16.7 µM) | 0.25 (≈ 0.521 µM) | 0.5 (≈ 1.04 µM) | 0.5 (≈ 1.04 µM) | 0.25 (≈ 0.521 µM) | – | 1630 | 797 | – | –
Cc1c(CSc2nc3ccccc3[nH]2)cccc1SCC(=O)NCc1cccs1 | – | 8 (≈ 18.2 µM) | 0.5 (≈ 1.14 µM) | 1 (≈ 2.27 µM) | 1 (≈ 2.27 µM) | 0.5 (≈ 1.14 µM) | – | – | – | Not detected | Not detected
Cc1c(CSc2nccs2)cccc1SCCOC(=O)Nc1ccccc1 | – | 8 (≈ 19.2 µM) | 0.5 (≈ 1.2 µM) | 0.5 (≈ 1.2 µM) | 0.5 (≈ 1.2 µM) | 0.5 (≈ 1.2 µM) | – | 99 | 74 | – | –
Cc1c(CSc2ccncc2)cccc1SCCOC(=O)Nc1ccccc1 | Not checked | 8 (≈ 19.5 µM) | 0.25 (≈ 0.609 µM) | 0.5 (≈ 1.22 µM) | 0.5 (≈ 1.22 µM) | 0.25 (≈ 0.609 µM) | Not checked | – | – | – | –
Cc1c(CSc2nc3ccccc3[nH]2)cccc1SCC(=O)N1CCCCC1 | – | > 8 | 0.25 (≈ 0.607 µM) | 0.5 (≈ 1.21 µM) | 0.5 (≈ 1.21 µM) | 0.25 (≈ 0.607 µM) | – | 135 | 57 | – | –
Cc1c(CSc2nc3ccccc3[nH]2)cccc1SCCN | Not checked | > 8 | 4 (≈ 12.1 µM) | 8 (≈ 24.3 µM) | 8 (≈ 24.3 µM) | 4 (≈ 12.1 µM) | Not checked | – | – | – | –
Cc1c(CSc2nc3ccccc3[nH]2)cccc1SCC(=O)O | Not checked | > 8 | > 16 | > 16 | > 16 | > 16 | Not checked | – | – | – | –
Cc1c(CSc2nc3ccccc3[nH]2)cccc1SCC(=O)NCc1ccccc1 | – | 1 (≈ 2.31 µM) | 1 (≈ 2.31 µM) | 1 (≈ 2.31 µM) | 1 (≈ 2.31 µM) | 1 (≈ 2.31 µM) | – | – | – | Not detected | Not detected
Cc1c(CSc2nc3ccccc3[nH]2)cccc1SCCOC(=O)Nc1ccc(F)c(F)c1 | – | 8 (≈ 16.5 µM) | 0.25 (≈ 0.515 µM) | 0.5 (≈ 1.03 µM) | 0.5 (≈ 1.03 µM) | 0.25 (≈ 0.515 µM) | – | 1130 | 398 | – | –
Cc1c(CSc2nc3ccccc3[nH]2)cccc1SCCOC(=O)Nc1ccccc1 | – | 1 (≈ 2.22 µM) | 0.5 (≈ 1.11 µM) | 0.5 (≈ 1.11 µM) | 0.5 (≈ 1.11 µM) | 0.5 (≈ 1.11 µM) | – | 2070 | 906 | – | –
Cc1c(CSc2nc3ccccc3[nH]2)cccc1SCCNC(=O)c1cnccn1 | – | > 8 | 0.25 (≈ 0.574 µM) | 0.5 (≈ 1.15 µM) | 0.5 (≈ 1.15 µM) | 0.25 (≈ 0.574 µM) | – | 271 | 471 | – | –
Cc1c(CSc2nc3ccccc3[nH]2)cccc1SCCOC(=O)Nc1ccc(N(C)C)cc1 | – | > 8 | 0.5 (≈ 1.01 µM) | 1 (≈ 2.03 µM) | 1 (≈ 2.03 µM) | 0.5 (≈ 1.01 µM) | – | 299 | 331 | – | –
CC1(C)S[C@@H]2[C@H](NC(=O)[C@H](N)c3ccc(O)cc3)C(=O)N2[C@H]1C(=O)O [AMOXICILLIN] | Not checked | – | 0.06 (≈ 0.164 µM) | 0.12 (≈ 0.328 µM) | 0.06 (≈ 0.164 µM) | 0.06 (≈ 0.164 µM) | Not checked | – | – | – | –
CC[C@H]1OC(=O)[C@H](C)[C@@H](O[C@H]2C[C@@](C)(OC)[C@@H](O)[C@H](C)O2)[C@H](C)[C@@H](O[C@@H]2O[C@H](C)C[C@H](N(C)C)[C@H]2O)[C@](C)(OC)C[C@@H](C)C(=O)[C@H](C)[C@@H](O)[C@]1(C)O [CLARITHROMYCIN] | – | – | < 0.06 | < 0.06 | < 0.06 | < 0.06 | – | 1770 | 1000 | – | –
Cc1ncc([N+](=O)[O-])n1CCO [METRONIDAZOLE] | Not checked | – | 8 (≈ 46.7 µM) | 1 (≈ 5.84 µM) | 1 (≈ 5.84 µM) | 1 (≈ 5.84 µM) | Not checked | – | – | – | –
CN(C)[C@@H]1C(O)=C(C(N)=O)C(=O)[C@@]2(O)C(O)=C3C(=O)c4c(O)cccc4[C@@](C)(O)[C@H]3C[C@@H]12 [TETRACYCLINE] | – | – | 1 (≈ 2.25 µM) | 1 (≈ 2.25 µM) | 1 (≈ 2.25 µM) | 1 (≈ 2.25 µM) | – | – | – | – | –
